Laboratory results as given in publication PMC11897353 (Scientific Reports, 2025).
“Also recorded” adds a separate entry of the source.

How the values were obtained:
[1] = system: LC3 and p62; assay: Common autophagy pathway protein levels; format: cell-based, human; conditions: SH-SY5Y, 24 h, vs control; Rapamycin 100 nM
Summary of the method: (§1)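 Test compound was diluted in medium from a 5 mM DMSO stock and applied to SH-SY5Y cells for 24 h, after 24 h growth and a PBS wash. Controls were untreated medium and rapamycin. Cells were lysed in RIPA with protease/phosphatase inhibitors and protein measured by BCA. Equal protein was run on 6%/12% SDS-PAGE, then PVDF, 3% BSA block, primary overnight 4 °C, ECL. Densitometry; n≥3, mean ± SEM, one-way ANOVA with Tukey.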

[2] = system: mTOR pathway; assay: mTOR pathway protein phosphorylation by Western blot; format: cell-based, human; conditions: SH-SY5Y, 24 h, vs control; Rapamycin 100 nM
Summary of the method: as §1

[3] = system: 5-HT6R; assay: 5-HT6R protein levels by Western blot; format: cell-based, human; conditions: SH-SY5Y, 24 h, densitometry vs control; Rapamycin 100 nM
Summary of the method: as §1

[4] = system: SH-SY5Y cells; assay: Autophagy induction by LC3 immunofluorescence; format: cell-based, human; conditions: for number of autophagosomes per cell / percentage of cells with autophagosomes (LC3-positive punctate pattern): SH-SY5Y, 25 µM, 24 h, vs control; for capacity to induce autophagy: neuroblastoma SH-SY5Y cell line
Summary of the method: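 SH-SY5Y cells were grown on coverslips at 20–40% confluence for 24 h, then given test compound at 25 µM for 24 h. Fixation used 4% paraformaldehyde plus DAPI for 20 min. Cells were permeabilized with 0.1% Triton, blocked in 3% BSA, and stained with anti-LC3A/B (1:400, overnight 4 °C) then Alexa 488 secondary. Images at 20x. Cells with LC3 puncta were counted against DAPI nuclei, and puncta per cell by 3D object counting.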

[5] = Preliminary zebrafish larvae viability assay; conditions: in vivo, other: larvae exposed to the compound at 2–50 µM
[6] = MTT cell viability assay; format: cell-based, human; conditions: human, SH-SY5Y neuroblastoma cells
Summary of the method: (§2)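 SH-SY5Y cells were seeded at 5 × 10³ per well, grown 24 h, then given test compound at 5, 10 or 25 µM for 24 h, in triplicate. A solvent control was included, and 10% SDS added 1 h before the end served as the death control. MTT at 0.5 mg/mL ran 4 h at 37 °C, followed by overnight solubilization in 10% SDS/0.1 M HCl and A570. Results are % MTT reduction versus the negative control (100%); 3 experiments, one-way ANOVA.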

[7] = system: SH-SY5Y cells; assay: MTT cell viability assay; format: cell-based, human; conditions: SH-SY5Y, 5 µM, 10 µM and 25 µM, 24 h, MTT
Summary of the method: as §2

[8] = molecular target: human 5-HT6 receptors (Homo sapiens, UniProt P50406); assay: biochemical; format: binding
[9] = molecular target: receptor 5-HT6; conditions: reported for the endogenous ligand; cited from earlier work

Sequence of human 5-HT6 receptors (P50406 whole entry): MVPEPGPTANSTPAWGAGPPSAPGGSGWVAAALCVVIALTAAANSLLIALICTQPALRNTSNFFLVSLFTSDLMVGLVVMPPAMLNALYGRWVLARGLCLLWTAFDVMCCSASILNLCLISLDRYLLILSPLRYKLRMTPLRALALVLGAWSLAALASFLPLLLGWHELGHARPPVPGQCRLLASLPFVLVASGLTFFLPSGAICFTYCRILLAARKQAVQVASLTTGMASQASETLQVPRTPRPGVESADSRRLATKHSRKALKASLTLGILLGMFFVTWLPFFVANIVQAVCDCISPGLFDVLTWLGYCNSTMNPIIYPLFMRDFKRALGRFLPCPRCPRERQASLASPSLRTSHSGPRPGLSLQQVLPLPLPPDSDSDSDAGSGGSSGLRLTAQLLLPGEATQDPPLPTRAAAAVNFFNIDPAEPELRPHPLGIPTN

SMILES: CO[C@H]1C[C@@H]2CC[C@@H](C)[C@@](O)(O2)C(=O)C(=O)N2CCCC[C@H]2C(=O)O[C@H]([C@H](C)C[C@@H]2CC[C@@H](O)[C@H](OC)C2)CC(=O)[C@H](C)/C=C(\C)[C@@H](O)[C@@H](OC)C(=O)[C@H](C)C[C@H](C)/C=C/C=C/C=C/1C [Rapamycin, reference compound]
- LC3-II/LC3-I ratio [1]: significant increase
- p62 levels [1]: significantly decreased
- total LC3-II levels [1]: significantly increased
- phosphorylated levels of BECN1 (Ser30) [2]: significantly increased
- phosphorylated levels of ULK1 (Ser757) [2]: significantly decreases
- phosphorylated levels of mTOR (Ser2448) [2]: significantly decreases
- expression levels of 5-HT6R [3]: did not modify the expression levels; also recorded: did not produce significant changes

SMILES: COc1ccccc1N1CCN(CC(O)c2cn(S(=O)(=O)c3cccc4ccccc34)c3ccccc23)CC1 (stereo not shown) [PUC-10, 2-(4-(2-methoxyphenyl)piperazin-1-yl)-1-(1-(naphthalen-1-ylsulfonyl)-1 H-indol-3-yl)ethan-1-ol]
- LC3-II/LC3-I ratio [1]: significant increase
- p62 levels [1]: significantly decreased
- total LC3-II levels [1]: significantly increased
- phosphorylated levels of BECN1 (Ser30) [2]: significantly increased
- phosphorylated levels of ULK1 (Ser757) [2]: significantly decreases
- phosphorylated levels of mTOR (Ser2448) [2]: significantly decreases
- expression levels of 5-HT6R [3]: increases significantly; also recorded: significantly increased
- number of autophagosomes per cell [4]: significant increase
- percentage of cells with autophagosomes (LC3-positive punctate pattern) [4]: significantly higher percentage
- capacity to induce autophagy [4]: high capacity to induce autophagy
- viability at 48 h [5]: ~85%
- viability at 24 h, 25 µM [6]: > 90%
- cytotoxicity / cellular viability (in words) [7]: do not induce cytotoxicity; also recorded: do not cause toxicity

SMILES: COc1ccccc1N1CCN(CC(O)c2nn(S(=O)(=O)c3cccc4ccccc34)c3ccccc23)CC1 (stereo not shown) [PUC-55, 2-(4-(2-methoxyphenyl)piperazin-1-yl)-1-(1-(naphthalen-1-ylsulfonyl)-1H-indazol-3-yl)ethan-1-ol]
- LC3-II/LC3-I ratio [1]: significant increase
- p62 levels [1]: significantly decreased
- total LC3-II levels [1]: significantly increased
- phosphorylated levels of BECN1 (Ser30) [2]: significantly increased
- phosphorylated levels of ULK1 (Ser757) [2]: significantly decreases
- phosphorylated levels of mTOR (Ser2448) [2]: significantly decreases
- expression levels of 5-HT6R [3]: increases significantly; also recorded: significantly increased
- number of autophagosomes per cell [4]: significant increase
- percentage of cells with autophagosomes (LC3-positive punctate pattern) [4]: significantly higher percentage
- capacity to induce autophagy [4]: potent autophagy-inducing activity
- cytotoxicity / cellular viability (in words) [7]: high cellular viability; also recorded: do not induce cytotoxicity; also recorded: do not cause toxicity
- IC50 [8]: 39 nM
- Ki [8]: 37.5 nM
